In PubChem BioAssay:
Calls of active or inactive are those of the source.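 Rule for the calls, unless noted: active = fluorescence slope higher than the sample average by over 3 SD (cut at about -0.22 in these data, passing the limit was not always enough); inactive = the rest.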

Tests used:
[1] = inhibitors of TNFa-induced NFkB p65 translocation, primary screen, imaging, HUVEC, MLSMR starter and 10KST1 sets (AID 438;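 active = inhibition above 20% together with a positive visual image hit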;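 note: compound added about 3h40 before a 20 min TNFalpha stimulation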;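 for inhibition: signal is the nuclear over cytoplasmic p65 intensity ratio per well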); conditions: HUVEC TNFa-induced p65 nuclear translocation; cell count: measured here: nuclei count (cytotoxicity indicator), at 2.08 µM; inhibition: at 2 µM, stronger effect = higher value, 0% TNFa-plus-vehicle, 100% no-TNFa wells
[2] = inhibitors of mutant huntingtin aggregation, primary screen, imaging, exon1htt(103Q)mCFP cells, high-content imaging (AID 483;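 active = visual image review flags a hit and inhibition of aggregation exceeds 20%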;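 note: compound exposure lasted 3 days before fixation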;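 for nuclei count: percent of the per-plate median nuclei count of sample wells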); conditions: exon1htt(103Q)mCFP cell line, aggregate imaging, at 2 µM; inhibition of aggregation: stronger effect = higher value; nuclei count: measured here: cell count, toxicity
[3] = inhibitors of E-selectin induction by TNFa, primary screen, imaging, HUVEC, immunofluorescence, MLSMR starter and 10KST1 sets (AID 487;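 active = visually confirmed hit in the image check and inhibition above 20%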;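 for inhibition: signal is fraction of cell area covered by stained E-selectin grains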;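 for nuclei count: 100% = median nuclei count of all wells on the same plate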); conditions: HUVEC TNFalpha-induced E-selectin immunofluorescence imaging, at 2 µM; inhibition: stronger effect = higher value; nuclei count: measured here: cell number, toxicity
[4] = target: Voltage-gated potassium channel subunit beta-2 (Rattus norvegicus) (UniProt P62483); assay: KvBeta enzyme negative modulators, primary screen, biochemical, NADPH fluorescence (AID 622); conditions: recombinant KvBeta, 4-cyanobenzaldehyde reduction, at 10 µM, stronger effect = higher value;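 note: slope of raw intensity against log time taken from 70 to 1610 s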
[5] = target: Voltage-gated potassium channel subunit beta-2 (Rattus norvegicus) (UniProt P62483); assay: KvBeta positive modulators, primary screen, biochemical, NADPH fluorescence (AID 623;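 active = NADPH fluorescence slope more negative than the mean of all samples by about 3 SD, 99.7% confidence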;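 note: fluorescence intensity change per second fitted from 20 to 320 s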); conditions: Recombinant KvBeta, NADPH fluorescence decrease slope, 10 min; at 10 µM; stronger effect = lower value
[6] = target: Muscarinic acetylcholine receptor M4 (Homo sapiens) (UniProt P08173); assay: compounds altering M4/GIRK thallium flux, either direction, primary screen, M4 allosteric agonist project, cell-based, HEK293 M4/GIRK, BTC-AM (AID 625;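 active = fluorescence slope after compound addition differing from the mean of all tested samples at 99.7% confidence, mostly higher but some lower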;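 note: thallium influx through GIRK channels coupled to M4 in HEK293 cells with BTC-AM dye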); conditions: at 10 µM, actives lie on both sides
How it was run: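 Assay system: HEK293 cells with M4 receptor and GIRK channels / Controls: carbachol and DMSO controls / Schedule: 1 h dye loading, 2 min kinetic read / Technique: kinetic fluorescence with BTC-AM dye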

[7] = inhibitors of Sendai virus-induced IRF3 signaling, primary screen, TLR/RLR signaling modifier project, cell-based, Sendai virus stimulus, luciferase, 10K MLSCN set (AID 602276;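 active = inhibition at or above 50% at 10 µM; inactive = inhibition below 50%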;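 note: firefly luciferase from ISG56 promoter only with Renilla not read in this screen; 0% = Sendai virus plus DMSO and 100% = medium plus DMSO without virus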); conditions: HEK293 RL24 IRF3 luciferase reporter, at 10 µM, stronger effect = higher value
[8] = inhibitors of poly I:C-induced TLR3 signaling, primary screen, cell-based, poly I:C stimulus, luciferase, 10K MLSCN set (AID 602277;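 active = inhibition of the reporter signal at or above 50%; inactive = inhibition below 50%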); conditions: HEK293-TLR3 RL24 IRF3 luciferase reporter, at 10 µM, stronger effect = higher value

Chain of Muscarinic acetylcholine receptor M4 (Homo sapiens) (P08173 whole entry, looked up): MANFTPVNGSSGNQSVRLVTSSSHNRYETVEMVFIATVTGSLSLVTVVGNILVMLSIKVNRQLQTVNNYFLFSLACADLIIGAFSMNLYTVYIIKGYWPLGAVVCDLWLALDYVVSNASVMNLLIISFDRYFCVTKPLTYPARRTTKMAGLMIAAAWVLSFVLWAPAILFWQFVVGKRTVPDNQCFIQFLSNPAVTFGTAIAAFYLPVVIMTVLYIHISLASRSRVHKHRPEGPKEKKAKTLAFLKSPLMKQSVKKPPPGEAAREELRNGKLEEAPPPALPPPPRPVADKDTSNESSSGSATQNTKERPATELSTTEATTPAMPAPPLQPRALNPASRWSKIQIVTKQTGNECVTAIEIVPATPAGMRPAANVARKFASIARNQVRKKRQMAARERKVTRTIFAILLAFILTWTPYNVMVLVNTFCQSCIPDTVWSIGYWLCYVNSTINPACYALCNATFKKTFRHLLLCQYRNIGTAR
Chain of Voltage-gated potassium channel subunit beta-2 (Rattus norvegicus) (P62483 whole entry, looked up): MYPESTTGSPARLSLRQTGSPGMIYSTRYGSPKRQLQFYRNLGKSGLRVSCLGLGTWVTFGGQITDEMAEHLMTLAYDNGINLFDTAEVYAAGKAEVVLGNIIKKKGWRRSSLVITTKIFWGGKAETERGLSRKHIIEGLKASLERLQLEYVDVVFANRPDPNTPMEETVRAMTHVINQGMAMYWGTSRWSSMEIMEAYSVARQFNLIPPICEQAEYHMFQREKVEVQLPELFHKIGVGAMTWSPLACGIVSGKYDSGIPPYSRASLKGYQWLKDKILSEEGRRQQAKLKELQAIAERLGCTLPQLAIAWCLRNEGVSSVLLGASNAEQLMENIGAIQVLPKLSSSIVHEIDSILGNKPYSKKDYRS

| SMILES | cell count [1] | inhibition [1] | inhibition of aggregation [2] | nuclei count [2] | inhibition [3] | nuclei count [3] | fluorescence slope [4] | NADPH fluorescence slope [5] | fluorescence slope [6] | inhibition [7] | inhibition [8] |
| --- | --- | --- | --- | --- | --- | --- | --- | --- | --- | --- | --- |
| Cc1nc(CNS(=O)(=O)c2cc(C)c(C)cc2C)cs1 | 331 | 6.3% (inactive) | -7.4% (inactive) | 109% | -13.2% (inactive) | 107% | -0.329 (inactive) | -5.1e-05 (inactive) | 0.00703 (inactive) | 9.82% (inactive) | 10.7% (inactive) |
| COC(=O)Cc1csc(N)n1 | 743 | 10% (inactive) | 15% (inactive) | 109% | -54.5% (inactive) | 122% | -0.529 (inactive) | 2.5e-05 (inactive) | 0.00536 (inactive) | 12.4% (inactive) | 22.3% (inactive) |
| CCOC(=O)c1cccc(NC(=O)CSc2nc3ccccc3c(=O)n2CC)c1 | 360 | 4.2% (inactive) | 7.7% (inactive) | 98.9% | -1.3% (inactive) | 104% | -0.465 (inactive) | 2.3e-05 (inactive) | 0.00728 (inactive) | 9.39% (inactive) | 18.3% (inactive) |
| Cc1ccc(C)c(-c2nc3ccc(N)cc3[nH]2)c1 | 340 | 3.9% (inactive) | 30.3% (inactive) | 77.7% | -114% (inactive) | 100% | -0.0465 (active) | -3.5e-05 (inactive) | 0.00338 (inactive) | 15.4% (inactive) | -9.14% (inactive) |
| COc1cc(NC(=O)c2ccco2)c(OC)cc1NC(=O)CCC(=O)Nc1cc(C)cc(C)c1 | 534 | -0.3% (inactive) | 18.3% (inactive) | 72.2% | 26.4% (inactive) | 68.3% | -0.279 (inactive) | 6.9e-06 (inactive) | 0.00626 (inactive) | 16% (inactive) | 27.3% (inactive) |
| Cc1nn(-c2ccc(F)cc2)c(C)c1NS(=O)(=O)c1ccc(Cl)cc1 | 307 | 4.2% (inactive) | 17.1% (inactive) | 89.1% | -56% (inactive) | 98.7% | -0.382 (inactive) | -4.6e-05 (inactive) | 0.00631 (inactive) | 13.3% (inactive) | 18.8% (inactive) |
| Cc1ccc(-c2nnn(CC(=O)N(CC(=O)NC3CCCCC3)c3cnc4ccccc4c3)n2)o1 | 300 | -7.6% (inactive) | 27.2% (inactive) | 94.4% | -22.9% (inactive) | 107% | -0.523 (inactive) | -2.2e-06 (inactive) | 0.00469 (inactive) | 21% (inactive) | 24.7% (inactive) |
| O=C(Cn1cccc1C(=O)c1ccccc1)NCCN1CCOCC1 | 505 | 12.5% (inactive) | -9.1% (inactive) | 114% | 25% (inactive) | 98.8% | -0.583 (inactive) | -1.2e-05 (inactive) | 0.00604 (inactive) | 0.991% (inactive) | 12.8% (inactive) |
| CCOc1ccc2ccccc2c1/C=N/n1cncn1 | 416 | 3.4% (inactive) | 9.7% (inactive) | 97.3% | -92.4% (inactive) | 120% | -0.605 (inactive) | -4.9e-05 (inactive) | 0.0038 (inactive) | 11.7% (inactive) | -8.9% (inactive) |
| C=C(c1cccc2ccccc12)P(=O)(O)O | 429 | 11.9% (inactive) | 18.4% (inactive) | 92.8% | 18.6% (inactive) | 99.8% | -0.493 (inactive) | -0.000279 (inactive) | 0.00428 (inactive) | 17.7% (inactive) | 22.1% (inactive) |
| Cc1ccc(NC(=O)COc2nc(C)cs2)cc1 | 400 | 4.5% (inactive) | -3.7% (inactive) | 100% | -48.8% (inactive) | 108% | -0.555 (inactive) | -5e-05 (inactive) | 0.00704 (inactive) | 6.37% (inactive) | 9.54% (inactive) |
| O=S(=O)(c1ccc2c(c1)nc1n2CCC1)N1CCOCC1 | 519 | -1.9% (inactive) | -0.2% (inactive) | 96.3% | -18.9% (inactive) | 107% | -0.423 (inactive) | 2.5e-05 (inactive) | 0.00774 (inactive) | -4.44% (inactive) | 13.8% (inactive) |
| CC(=O)c1c(C)[nH]c(C(=O)NC2=NCCS2)c1C | 459 | -9.6% (inactive) | 15.8% (inactive) | 61.1% | 23.6% (inactive) | 95.2% | -0.571 (inactive) | -1.9e-05 (inactive) | 0.00678 (inactive) | -2.52% (inactive) | -11.8% (inactive) |
| CCN(Cc1nc2ccccc2c(=O)[nH]1)Cc1nc2cc(OC)c(OC)cc2c(=O)[nH]1 | 403 | -19.9% (inactive) | 0% (inactive) | 113% | -17.4% (inactive) | 144% | -0.324 (inactive) | -3.7e-06 (inactive) | 0.00825 (inactive) | -12.7% (inactive) | -12.6% (inactive) |
| CCOC(=O)c1c(C)[nH]c(C=Nc2ccccc2)c1O | 666 | 4.3% (inactive) | 12.6% (inactive) | 88.7% | -28.4% (inactive) | 103% | -0.598 (inactive) | 5.5e-06 (inactive) | 0.00349 (inactive) | -11% (inactive) | -41.4% (inactive) |
| CCCCCC1NC(=O)NC1CCCCCC(=O)O (stereo not drawn) | 457 | 0% (inactive) | 11.7% (inactive) | 103% | -129% (inactive) | 123% | -0.577 (inactive) | -5.6e-05 (inactive) | 0.00606 (inactive) | 14.6% (inactive) | 18.6% (inactive) |
| O=C(Nc1ccccc1)N1C(=O)C2(OCCO2)c2ccccc21 | 397 | 6.5% (inactive) | -15.7% (inactive) | 91.7% | -75.2% (inactive) | 105% | -0.542 (inactive) | -0.000137 (inactive) | 0.00486 (inactive) | 14.1% (inactive) | 7.78% (inactive) |
| O=C(NC(C(=O)c1ccccc1)n1ccc(=O)[nH]c1=O)c1ccccc1 (stereo not drawn) | 596 | -5.6% (inactive) | -13% (inactive) | 104% | -6.1% (inactive) | 104% | -0.449 (inactive) | -9.3e-05 (inactive) | 0.00666 (inactive) | 6.2% (inactive) | 12% (inactive) |
| O=C(CSc1nnc(Cc2ccccc2)n1C1CCCCC1)N1CCOCC1 | 367 | 7.2% (inactive) | 12.5% (inactive) | 104% | -264% (inactive) | 113% | -0.463 (inactive) | 5e-05 (inactive) | 0.00611 (inactive) | -13% (inactive) | -20.2% (inactive) |
| O=C(NCC(=O)N(CCc1ccccc1)C(C(=O)NC1CCCC1)c1cccnc1)c1ccco1 (stereo not drawn) | 464 | 6.5% (inactive) | 2.2% (inactive) | 108% | -126% (inactive) | 141% | -0.493 (inactive) | 1.4e-05 (inactive) | 0.00509 (inactive) | 7.14% (inactive) | 6.57% (inactive) |
| Cc1ccc(CS(=O)(=O)CCC(=O)NCC2CCCO2)cc1 (stereo not drawn) | 470 | 7% (inactive) | 1.1% (inactive) | 99.3% | -191% (inactive) | 121% | -0.31 (inactive) | -4.6e-05 (inactive) | 0.00623 (inactive) | 6.62% (inactive) | 8.68% (inactive) |
| O=c1[nH]c2ccccc2nc1NCCN1CCOCC1 | 404 | -26.6% (inactive) | -31.4% (inactive) | 98.9% | -80.4% (inactive) | 134% | -0.553 (inactive) | -6.2e-05 (inactive) | 0.00364 (inactive) | 8.81% (inactive) | 1.66% (inactive) |
| N#Cc1nc(COc2ccccc2)oc1NCCN1CCOCC1 | 778 | 1.6% (inactive) | -34.9% (inactive) | 96.4% | -14.1% (inactive) | 102% | -0.569 (inactive) | 2.2e-05 (inactive) | 0.00627 (inactive) | 2.21% (inactive) | 2.82% (inactive) |
| CC(=O)N1CCC2(CC1)CC(=O)c1cc(OCC(=O)NCc3ccco3)ccc1O2 | 376 | 6.6% (inactive) | -16.2% (inactive) | 113% | -143% (inactive) | 97.8% | -0.253 (inactive) | 1.5e-05 (inactive) | 0.00743 (inactive) | -7.82% (inactive) | 2.06% (inactive) |
| COc1cc(OC)cc(C(=O)N2CCN(C(=O)c3ccc(OC)c(OC)c3)CC2)c1 | 358 | -2% (inactive) | -5.3% (inactive) | 126% | -20.6% (inactive) | 89.3% | -0.603 (inactive) | 3.5e-06 (inactive) | 0.00572 (inactive) | 4.07% (inactive) | 14.7% (inactive) |
| CC(C)Oc1ccc(-c2nn(-c3ccccc3)cc2/C=c2\sc3ncnn3c2=O)cc1 | 335 | -4.6% (inactive) | 5.1% (inactive) | 88.3% | -335% (inactive) | 114% | -0.279 (inactive) | 1e-05 (inactive) | 0.00832 (inactive) | -16.4% (inactive) | -14.6% (inactive) |
| Cn1c(=O)c2ccccc2n(Cc2ccccc2F)c1=O | 254 | -8.1% (inactive) | 8.7% (inactive) | 74.6% | -51.8% (inactive) | 73.9% | -0.451 (inactive) | -7.1e-05 (inactive) | 0.00416 (inactive) | 1.3% (inactive) | 65.6% (active) |
| CC(O)c1nc2ccccc2n1C1CCCCC1 (stereo not drawn) | 631 | -19.6% (inactive) | -4.7% (inactive) | 99.7% | -16.4% (inactive) | 111% | -0.585 (inactive) | 4.8e-06 (inactive) | 0.00511 (inactive) | 20.2% (inactive) | 24.7% (inactive) |
